In ChEMBL document CHEMBL3593182, “Phytochemical Investigation of the Constituents Derived from the Australian Plant Macropidia fuliginosa” (2015):
The source made the active and inactive calls. No cut-off for these calls is given here.

Assays:
Escherichia coli [1] = assay: Antimicrobial activity against Escherichia coli ATCC 25922 assessed as zone of inhibition at 3675 uM incubated overnight at 37 degC; type: functional, organism-based
Procedure, shortened: (§1)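 Pure isolates screened against a panel of five bacteria and one fungus, each at a single concentration within 1639–5230 μM. A commercial antibiotic and antifungal agent were tested in parallel as references. Growth inhibition was recorded as the zone of inhibition.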

Staphylococcus aureus [2] = assay: Antimicrobial activity against Staphylococcus aureus ATCC 25923 assessed as zone of inhibition at 3675 uM incubated overnight at 37 degC; type: functional, organism-based; procedure, shortened: as §1
Staphylococcus aureus [3] = assay: Antimicrobial activity against methicillin-resistant Staphylococcus aureus 344/2-32 assessed as zone of inhibition at 3675 uM incubated overnight at 37 degC; type: functional, organism-based
Pseudomonas aeruginosa [4] = assay: Antimicrobial activity against Pseudomonas aeruginosa ATCC 27853 assessed as zone of inhibition at 3675 uM incubated overnight at 37 degC; type: functional, organism-based; procedure, shortened: as §1
Streptococcus pyogenes [5] = assay: Antimicrobial activity against Streptococcus pyogenes 345/1 assessed as zone of inhibition at 3675 uM incubated overnight at 37 degC; type: functional, organism-based
Candida albicans [6] = assay: Antimicrobial activity against Candida albicans ATCC 10231 assessed as zone of inhibition at 3675 uM incubated overnight at 37 degC; type: functional, organism-based; procedure, shortened: as §1
Escherichia coli [7] = assay: Antimicrobial activity against Escherichia coli ATCC 25922 assessed as zone of inhibition at 2762 uM incubated overnight at 37 degC; type: functional, organism-based; procedure, shortened: as §1
Staphylococcus aureus [8] = assay: Antimicrobial activity against Staphylococcus aureus ATCC 25923 assessed as zone of inhibition at 2762 uM incubated overnight at 37 degC; type: functional; conditions: read-out: IZ; procedure, shortened: as §1
Staphylococcus aureus [9] = assay: Antimicrobial activity against methicillin-resistant Staphylococcus aureus 344/2-32 assessed as zone of inhibition at 2762 uM incubated overnight at 37 degC; type: functional, organism-based
Pseudomonas aeruginosa [10] = assay: Antimicrobial activity against Pseudomonas aeruginosa ATCC 27853 assessed as zone of inhibition at 2762 uM incubated overnight at 37 degC; type: functional, organism-based; procedure, shortened: as §1
Streptococcus pyogenes [11] = assay: Antimicrobial activity against Streptococcus pyogenes 345/1 assessed as zone of inhibition at 2762 uM incubated overnight at 37 degC; type: functional; conditions: read-out: IZ; procedure, shortened: as §1
Candida albicans [12] = assay: Antimicrobial activity against Candida albicans ATCC 10231 assessed as zone of inhibition at 2762 uM incubated overnight at 37 degC; type: functional, organism-based; procedure, shortened: as §1
Escherichia coli [13] = assay: Antimicrobial activity against Escherichia coli ATCC 25922 assessed as zone of inhibition at 1639 uM incubated overnight at 37 degC; type: functional, organism-based; procedure, shortened: as §1
Staphylococcus aureus [14] = assay: Antimicrobial activity against Staphylococcus aureus ATCC 25923 assessed as zone of inhibition at 1639 uM incubated overnight at 37 degC; type: functional, organism-based; procedure, shortened: as §1
Staphylococcus aureus [15] = assay: Antimicrobial activity against methicillin-resistant Staphylococcus aureus 344/2-32 assessed as zone of inhibition at 1639 uM incubated overnight at 37 degC; type: functional, organism-based
Pseudomonas aeruginosa [16] = assay: Antimicrobial activity against Pseudomonas aeruginosa ATCC 27853 assessed as zone of inhibition at 1639 uM incubated overnight at 37 degC; type: functional, organism-based; procedure, shortened: as §1
Streptococcus pyogenes [17] = assay: Antimicrobial activity against Streptococcus pyogenes 345/1 assessed as zone of inhibition at 1639 uM incubated overnight at 37 degC; type: functional, organism-based; procedure, shortened: as §1
Candida albicans [18] = assay: Antimicrobial activity against Candida albicans ATCC 10231 assessed as zone of inhibition at 1639 uM incubated overnight at 37 degC; type: functional, organism-based; procedure, shortened: as §1
Escherichia coli [19] = assay: Antimicrobial activity against Escherichia coli ATCC 25922 assessed as zone of inhibition at 1724 uM incubated overnight at 37 degC; type: functional; conditions: read-out: IZ; procedure, shortened: as §1
Staphylococcus aureus [20] = assay: Antimicrobial activity against Staphylococcus aureus ATCC 25923 assessed as zone of inhibition at 1724 uM incubated overnight at 37 degC; type: functional, organism-based; procedure, shortened: as §1
Staphylococcus aureus [21] = assay: Antimicrobial activity against methicillin-resistant Staphylococcus aureus 344/2-32 assessed as zone of inhibition at 1724 uM incubated overnight at 37 degC; type: functional, organism-based
Pseudomonas aeruginosa [22] = assay: Antimicrobial activity against Pseudomonas aeruginosa ATCC 27853 assessed as zone of inhibition at 1724 uM incubated overnight at 37 degC; type: functional; conditions: read-out: IZ; procedure, shortened: as §1
Streptococcus pyogenes [23] = assay: Antimicrobial activity against Streptococcus pyogenes 345/1 assessed as zone of inhibition at 1724 uM incubated overnight at 37 degC; type: functional; conditions: read-out: IZ; procedure, shortened: as §1
Candida albicans [24] = assay: Antimicrobial activity against Candida albicans ATCC 10231 assessed as zone of inhibition at 1724 uM incubated overnight at 37 degC; type: functional, organism-based; procedure, shortened: as §1
Escherichia coli [25] = assay: Antimicrobial activity against Escherichia coli ATCC 25922 assessed as zone of inhibition at 2450 uM incubated overnight at 37 degC; type: functional, organism-based; procedure, shortened: as §1
Staphylococcus aureus [26] = assay: Antimicrobial activity against Staphylococcus aureus ATCC 25923 assessed as zone of inhibition at 2450 uM incubated overnight at 37 degC; type: functional, organism-based; procedure, shortened: as §1
Staphylococcus aureus [27] = assay: Antimicrobial activity against methicillin-resistant Staphylococcus aureus 344/2-32 assessed as zone of inhibition at 2450 uM incubated overnight at 37 degC; type: functional, organism-based
Pseudomonas aeruginosa [28] = assay: Antimicrobial activity against Pseudomonas aeruginosa ATCC 27853 assessed as zone of inhibition at 2450 uM incubated overnight at 37 degC; type: functional, organism-based; procedure, shortened: as §1
Streptococcus pyogenes [29] = assay: Antimicrobial activity against Streptococcus pyogenes 345/1 assessed as zone of inhibition at 2450 uM incubated overnight at 37 degC; type: functional, organism-based; procedure, shortened: as §1
Candida albicans [30] = assay: Antimicrobial activity against Candida albicans ATCC 10231 assessed as zone of inhibition at 2450 uM incubated overnight at 37 degC; type: functional, organism-based; procedure, shortened: as §1
Escherichia coli [31] = assay: Antimicrobial activity against Escherichia coli ATCC 25922 assessed as zone of inhibition at 3030 uM incubated overnight at 37 degC; type: functional, organism-based; procedure, shortened: as §1
Staphylococcus aureus [32] = assay: Antimicrobial activity against Staphylococcus aureus ATCC 25923 assessed as zone of inhibition at 3030 uM incubated overnight at 37 degC; type: functional, organism-based; procedure, shortened: as §1
Staphylococcus aureus [33] = assay: Antimicrobial activity against methicillin-resistant Staphylococcus aureus 344/2-32 assessed as zone of inhibition at 3030 uM incubated overnight at 37 degC; type: functional, organism-based
Pseudomonas aeruginosa [34] = assay: Antimicrobial activity against Pseudomonas aeruginosa ATCC 27853 assessed as zone of inhibition at 3030 uM incubated overnight at 37 degC; type: functional; conditions: read-out: IZ; procedure, shortened: as §1
Streptococcus pyogenes [35] = assay: Antimicrobial activity against Streptococcus pyogenes 345/1 assessed as zone of inhibition at 3030 uM incubated overnight at 37 degC; type: functional, organism-based; procedure, shortened: as §1
Candida albicans [36] = assay: Antimicrobial activity against Candida albicans ATCC 10231 assessed as zone of inhibition at 3030 uM incubated overnight at 37 degC; type: functional, organism-based; procedure, shortened: as §1

O=C1C(O)=Cc2cccc3ccc(-c4ccccc4)c1c23
inhibition zone (IZ) (Escherichia coli [1]): inactive | inhibition zone (IZ) (Staphylococcus aureus [2]): inactive | inhibition zone (IZ) (Staphylococcus aureus [3]): inactive | inhibition zone (IZ) (Pseudomonas aeruginosa [4]): inactive | inhibition zone (IZ) (Streptococcus pyogenes [5]): inactive | inhibition zone (IZ) (Candida albicans [6]): inactive

O=Cc1cc(O)c2c(-c3cc(O)cc(O)c3)c(-c3ccc(O)cc3)oc2c1
inhibition zone (IZ) (Escherichia coli [7]): inactive | zone of inhibition at 2762 µM (Staphylococcus aureus [8]): 1 mm | inhibition zone (IZ) (Staphylococcus aureus [9]): inactive | inhibition zone (IZ) (Pseudomonas aeruginosa [10]): inactive | zone of inhibition at 2762 µM (Streptococcus pyogenes [11]): 1 mm | inhibition zone (IZ) (Candida albicans [12]): inactive

C[C@@H]1O[C@@H](OC[C@H]2O[C@@H](Oc3c(-c4ccc(O)c(O)c4)oc4cc(O)cc(O)c4c3=O)[C@H](O)[C@@H](O)[C@@H]2O)[C@H](O)[C@H](O)[C@H]1O
inhibition zone (IZ) (Escherichia coli [13]): inactive | inhibition zone (IZ) (Staphylococcus aureus [14]): inactive | inhibition zone (IZ) (Staphylococcus aureus [15]): inactive | inhibition zone (IZ) (Pseudomonas aeruginosa [16]): inactive | inhibition zone (IZ) (Streptococcus pyogenes [17]): inactive | inhibition zone (IZ) (Candida albicans [18]): inactive

O=C(/C=C/c1ccc(O)cc1)OC[C@H]1O[C@@H](Oc2cc(O)cc3c2C(=O)CC(c2ccc(O)cc2)O3)[C@H](O)[C@@H](O)[C@@H]1O (stereo partly specified)
zone of inhibition at 1724 µM (Escherichia coli [19]): 1 mm | inhibition zone (IZ) (Staphylococcus aureus [20]): inactive | inhibition zone (IZ) (Staphylococcus aureus [21]): inactive | zone of inhibition at 1724 µM (Pseudomonas aeruginosa [22]): 10 mm | zone of inhibition at 1724 µM (Streptococcus pyogenes [23]): 1 mm | inhibition zone (IZ) (Candida albicans [24]): inactive

COC(OC)c1cc(O)c2c(-c3cc(O)cc(O)c3)c(-c3ccc(O)cc3)oc2c1
inhibition zone (IZ) (Escherichia coli [25]): inactive | inhibition zone (IZ) (Staphylococcus aureus [26]): inactive | inhibition zone (IZ) (Staphylococcus aureus [27]): inactive | inhibition zone (IZ) (Pseudomonas aeruginosa [28]): inactive | inhibition zone (IZ) (Streptococcus pyogenes [29]): inactive | inhibition zone (IZ) (Candida albicans [30]): inactive

O=C(/C=C/c1ccc(O)cc1)c1c(O)cc(O)cc1O[C@@H]1O[C@H](CO)[C@@H](O)[C@H](O)[C@H]1O
inhibition zone (IZ) (Escherichia coli [31]): inactive | inhibition zone (IZ) (Staphylococcus aureus [32]): inactive | inhibition zone (IZ) (Staphylococcus aureus [33]): inactive | zone of inhibition at 3030 µM (Pseudomonas aeruginosa [34]): 2 mm | inhibition zone (IZ) (Streptococcus pyogenes [35]): inactive | inhibition zone (IZ) (Candida albicans [36]): inactive
